In brackets after ≈: the same amount, converted by molar mass. Activity calls are given as the source filed them. The calls are words filed in the database; no cut-off is given here.
Legend:
Type in all cases: functional
Candida albicans [1] = assay: Antifungal activity against Candida albicans SC5314 after 48 hrs by broth microdilution method; conditions: SC5314, 48 h
Procedure, shortened: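 C. albicans SC5314 grown overnight, then set at (2−5) × 10^3 cells/mL in RPMI 1640. Compounds added at final 2 to 128 μg/mL, 35 °C for 48 h, following CLSI M27A3. OD600 read on a plate reader. MIC taken as the concentration giving 80% growth reduction.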

Candida albicans [2] = assay: Fungicidal activity against Candida albicans SC5314 at 32 ug/ml up to 2 hrs by YPD-based colony counting method
Procedure, shortened: (§1)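 Overnight SC5314 cells washed and resuspended at 1 × 10^6 cells/mL in MOPS-buffered RPMI 1640. Compound added at final 8, 16 and 32 μg/mL, shaken at 30 °C. Aliquots taken at 0, 0.5, 1, 2, 3, 4, 5, 6, 7, 8 and 12 h, washed, diluted and plated on YPD agar for viable colony counts. Means ± SD.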

Candida albicans [3] = assay: Induction of disruption of plasma membrane integrity in Candida albicans assessed as decrease in fluorescence intensity after 3 hrs by DPH-staining based spectrofluorophotometric analysis
Procedure, shortened: (§2)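 Cells at 1 × 10^6/mL in YPD treated 3 h (0, 4, 8, 16, 32 μg/mL; amphotericin B 8 μg/mL as positive control). Fixed in 0.37% formaldehyde 30 min, washed in PBS, freeze-thawed in liquid nitrogen. Stained with 1 μM DPH 45 min at 30 °C, washed. Fluorescence read at ex 350/em 450 nm and expressed as relative fluorescence. Means ± SD.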

Candida albicans [4] = assay: Fungicidal activity against Candida albicans SC5314 at 16 ug/ml up to 12 hrs by YPD-based colony counting method; procedure, shortened: as §1
Candida albicans [5] = assay: Induction of disruption of plasma membrane integrity in Candida albicans assessed as increase in fluorescence intensity after 3 hrs by propidium iodide-staining based FACS analysis
Procedure, shortened: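 Log-phase C. albicans harvested and suspended in RPMI 1640, then treated 3 h at 30 °C (amphotericin B 8 μg/mL as positive control). Stained with 5 μM propidium iodide for 30 min at room temperature. Cell fluorescence measured by flow cytometry.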

Candida albicans [6] = assay: Induction of disruption of plasma membrane integrity in Candida albicans assessed as decrease in fluorescence intensity at 8 ug/ml after 3 hrs by DPH-staining based spectrofluorophotometric analysis; procedure, shortened: as §2

| SMILES | MIC80 (Candida albicans [1]) [µg/mL] | also measured |
| --- | --- | --- |
| COC1=C(c2ccccc2)C(=O)C2=C(C1=O)c1ccccc1CO2 [BETULINAN B] | > 128 |  |
| COc1c(O)c(-c2ccccc2)cc(O)c1-c1cc(O)ccc1O | 64 (≈ 197 µM) |  |
| COC1=C(c2ccccc2O)C(=O)C=C(c2ccccc2)C1=O | 8 (≈ 26.1 µM) | Activity (Candida albicans [2]): Active; Activity (Candida albicans [3]): Dose-dependent effect; Activity (Candida albicans [4]): 99.8%; Activity (Candida albicans [5]): Dose-dependent effect |
| COC1(OC)C2C(=O)C=C(c3ccccc3)C1(O)Oc1ccc(O)cc12 (stereo not drawn) | > 128 |  |
| COC12Oc3ccc(O)cc3C1(O)C(=O)C=C(c1ccccc1)C2=O (stereo not drawn) | > 128 |  |
| Oc1cc(-c2ccccc2)c(O)c2c1-c1ccccc1CO2 | > 128 |  |
| COc1c(O)c(-c2ccccc2)cc(O)c1-c1ccc(O)cc1 | 16 (≈ 51.9 µM) |  |
| COc1c(O)c(-c2ccccc2)cc(O)c1-c1ccccc1 | > 128 |  |
| COC1=C(c2ccc(O)cc2)C(=O)C=C(c2ccccc2)C1=O | 8 (≈ 26.1 µM) |  |
| C[C@@H]1[C@H](O)[C@@H](C)/C=C/C=C/C=C/C=C/C=C/C=C/C=C/[C@H](O[C@@H]2O[C@H](C)[C@@H](O)[C@H](N)[C@@H]2O)C[C@@H]2O[C@](O)(C[C@@H](O)C[C@@H](O)[C@H](O)CC[C@@H](O)C[C@@H](O)CC(=O)O[C@H]1C)C[C@H](O)[C@H]2C(=O)O |  | Activity (Candida albicans [6]): Active |
| COC1=C(c2cc(O)ccc2O)C(=O)C=C(c2ccccc2)C1=O | 64 (≈ 199 µM) |  |
| COC1=C(c2ccccc2)C(=O)c2oc3ccccc3c2C1=O | > 128 |  |
| O=C1C=C(c2ccccc2)C(=O)C2=C1c1ccccc1CO2 | > 128 |  |
| COC1=C(c2ccccc2)C(=O)C=C(c2ccccc2)C1=O [BETULINAN C] | > 128 |  |
